Sampled rows, rich in hits. Any-hit rate of the full collection: about 1.3%.
TbMetRS inhib: T. brucei MetRS inhibitors, primary screen, biochemical, luminescence; 0.4% of 360,000 active; methionyl-tRNA synthetase (Trypanosoma brucei brucei); AID 624268, 2012; purified T. brucei MetRS, ATP depletion, Kinase-Glo luminescence; inhibition, % at 11.9 µM;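 active = inhibition above a per-plate cutoff of the control wells' mean inhibition plus 3 SD, cut at about 5.5% in these data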
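Dosing: 11.9 µM compound single dose, 0.9% DMSO; Assay system: purified T. brucei MetRS enzyme; Measured by: Kinase-Glo luciferase luminescence reporting remaining unconsumed ATP; Schedule: 15 min plus 2 h at 25 °C.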
core dimer inh: inhibitors of HCV core protein dimerization, primary screen, biochemical, TR-FRET, high-throughput | TR-FRET GST/Flag-core106 dimerization, 1536-well | inhibition, % at 5 µM | 0.33% of 300,000 active;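 active = inhibition above the mean of all tested compounds plus 3 SD, set per screening campaign, cut at about 45% in these data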
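assay system = GST-tagged and Flag-tagged HCV core protein residues 1-106 | controls = unlabelled core106 and no-GST-core106 wells | incubation = compound-protein-antibody incubation 4 h at 22.5 °C | probe or stimulus = Eu donor and XL665 acceptor anti-tag antibodies | read-out = % inhibition based on acceptor/donor emission ratio | signal = TR-FRET 671 and 617 nm emission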
Lipid droplet: inhibitors of hepatocyte lipid droplet formation, primary screen, imaging, high-throughput imaging, BODIPY stain | 0.4% of 240,000 active | AID 1656, 2009 | AML12 mouse hepatocytes, oleate lipid droplets | inhibition, % at 6.5 µM;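 active = lipid droplet intensity inhibited by at least 50%, with more than 500 cells counted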
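Material: mouse AML12 hepatocyte cell line, fixed after treatment; Timing: compound with oleate, overnight; Technique: high-content imaging of BODIPY-stained droplets and DAPI nuclei; Probe or stimulus: oleate, 100 µM final; Dosing: compound at 6.5 µM only.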
HCV NS3 hel inh: inhibitors of HCV NS3 helicase, primary screen, biochemical, Cy5 molecular beacon fluorescence. Hepatitis C virus NS3 helicase. NS3 helicase DNA unwinding. inhibition, % at 10.9 µM. 0.56% of 290,000 active. AID 1800, 2009;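 active = inhibition above the mean of all tested compounds plus 3 SD, set per campaign, cut at about 35% in these data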
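Test system: hepatitis C virus NS3 helicase domain fragment enzyme. Also added: annealed dual-labelled DNA beacon duplex, ATP-started. Timing: 60 min unwinding reaction at 25 °C after ATP addition. Technique: Cy5 fluorescence. Measure: % inhibition of unwinding.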
Tb MetRS conf: T. brucei MetRS inhibitors, confirmation, biochemical, luminescence; shares compounds with TbMetRS inhib; T. brucei MetRS enzyme, luminescence (ATP depletion); inhibition, % at 11.9 µM; 93% of 1,400 active; AID 624412, 2012; in the data active = inhibition above about 7%
Jurkat tox: Jurkat T cell cytotoxicity, cytotoxicity control for T. brucei MetRS inhibitor project, luminescence, high throughput; 12% of 1,400 active; inhibition, % at 8.3 µM; shares compounds with TbMetRS inhib; Jurkat cells viability, ATP luminescence; AID 624413, 2012; in the data active = inhibition above about 15%
Tb MetRS inh FP: T. brucei MetRS inhibitors, orthogonal assay for T. brucei MetRS inhibitor project, biochemical, fluorescence polarization; AID 651607, 2012; purified T. brucei MetRS; 44% of 1,400 active; inhibition, % at 11.9 µM; shares compounds with TbMetRS inhib; in the data active = inhibition above about 17%
Hits are given with their value; – = inactive; · = no result shown.

SMILES	TbMetRS inhib	core dimer inh	Lipid droplet	HCV NS3 hel inh	Tb MetRS conf	Jurkat tox	Tb MetRS inh FP
COc1cccc(-n2c(SCC(=O)N3CCOCC3)nnc2-c2c[nH]c3ccccc23)c1	18	–	·	–	30	–	–
O=C(NC1CCCC1)C1C(c2ccc(C(F)(F)F)cc2)=Nc2ccccc2N1C(=O)c1cccc(C(F)(F)F)c1 (stereo not drawn)	–	·	·	·	·	·	·
CCOC(=O)C1=C(CSc2nc(-c3ccccc3)ccc2C#N)OC(N)=C(C#N)C1c1cccnc1 (stereo not drawn)	–	–	–	–	·	·	·
Cn1nccc1-c1coc2c(C(=O)N3CCOCC3)cccc12	7.6	·	·	·	–	–	–
Nc1nc(Nc2cccc(F)c2)nc2ccccc12	24	–	·	–	34	–	20
CCn1c(NCc2cc(OC)ccc2OC)nc2ccccc21	9.8	–	·	–	20	–	–
COc1cccc(NC(=O)CSCC(=O)Nc2ccccc2)c1	6.1	–	–	–	17.7	–	–
CCCCN1C(=O)C(CC(=O)NCc2ccco2)CC(C(=O)N(C(C)C)C(C)C)=C1C (stereo not drawn)	–	·	·	·	·	·	·
O=C(Nc1ccc(Cl)cc1)Nc1cc(S(=O)(=O)N2CCOCC2)ccc1N1CCCC1	38	–	–	–	60	–	35
CN(C)c1ncnc2c1ncn2[C@H]1CN(CCN2CCOCC2)C[C@@H](CO)O1	–	·	·	·	·	·	·
Cc1ccc(S(=O)(=O)NC(=O)C2(C)CCN2C(=O)c2cccc(F)c2)nc1 (stereo not drawn)	–	·	·	·	·	·	·
CCOC(=O)c1sc2ncnc(NCC(c3cccs3)N(C)C)c2c1C (stereo not drawn)	–	–	·	–	·	·	·
CC(=O)Cc1nsc(Nc2ccc(Cl)cc2)n1	10.0	–	–	–	–	–	–
CCCCNc1nc2ccccc2[nH]1	8.0	–	–	–	14.4	–	–
O=C(Nc1ccc(F)cc1)Nc1cc(S(=O)(=O)N2CCOCC2)ccc1N1CCCC1	11	–	–	–	27	–	–
O=C(Nc1ccccc1)Nc1cc(S(=O)(=O)N2CCOCC2)ccc1N1CCCC1	8.5	–	–	–	20	–	–
CNc1nc(NCC2CCCCC2)c2sccc2n1	–	·	·	·	·	·	·
C=CCn1c(NC(=O)c2ccccc2Cl)c(C#N)c2nc3ccccc3nc21	6.8	–	·	–	–	–	–
COC(=O)C[C@H]1CC[C@@H](NS(=O)(=O)c2ccccc2)[C@@H](CO)O1	–	·	·	·	·	·	·
N#Cc1nc(COc2ccc(Cl)cc2)oc1NCc1ccc2c(c1)OCO2	5.7	–	–	–	9.8	–	–
CCCCCCCCC1=NCCc2c1[nH]c1ccccc21	49.4	–	–	–	70.4	32.7	47.3
C/C=C(\C)CN1CCN(c2ccc(C)cc2)CC1	–	–	–	–	·	·	·
COc1ccc(S(=O)(=O)N2CCC[C@H]2C(=O)N2CCC[C@H]2C(=O)N(C)Cc2ccccc2)cc1C	–	·	·	·	·	·	·
CN(Cc1ccccc1)C(=O)c1cccc(NC(=O)Cc2ccc(NC(=O)C3CCN(C(=O)C4CC4)CC3)cc2)c1	–	·	·	·	·	·	·
CCCCOc1cccc(OCC(=O)Nc2nc3ccccc3[nH]2)c1	35.8	–	–	–	47.6	–	–
Clc1cccc(N/N=C(\Cc2nc3ccccc3[nH]2)c2ccccc2)c1	59	–	–	–	90	–	98
COc1cccc(C2=CC(=O)C(C(C)(C)C)N2C(C)(C)C)c1 (stereo not drawn)	–	·	·	·	·	·	·
CCCn1c(NCc2cc(OC)ccc2OC)nc2ccccc21	11	–	·	–	20	–	–
O=C(/C=C/c1ccc(Br)cc1)NC(=O)c1ccccc1O	7.2	–	–	–	8.8	–	–
O=C(NCCCc1ccccc1)c1ccc(-n2cncn2)c([N+](=O)[O-])c1	21	–	·	·	58	–	35

Compound activity deposited in PubChem BioAssay by several laboratories.
